Data as given in the EternaBench riboswitch data.

Test system: MS2 coat protein
Test: apparent Kd, MS2 coat protein; higher = weaker binding; RNA-MaP array; FMN 200 µM where present
How it was run: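 The apparent Kd is reported as the median of filtered per-cluster binding-curve fits. To get these curves, designs transcribed by stalled E. coli RNA polymerase on Illumina sequencing-chip clusters were titrated with SNAP-549-labelled MS2 coat protein from 0.7 or 1.5 nM, doubling to 3 µM. Titrations were run without and then with constant ligand in 100 mM Tris-HCl pH 7.5, 80 mM KCl, 4 mM MgCl2, BSA, DTT, yeast tRNA and Tween-20, and green signal was normalised to red-channel RNA signal and control-cluster median Fmax.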

[1] = designed as: ON switch for flavin mononucleotide, no ligand
[2] = ligand present: flavin mononucleotide, designed as: ON switch for flavin mononucleotide
[3] = designed as: OFF switch for flavin mononucleotide, no ligand
[4] = ligand present: flavin mononucleotide, designed as: OFF switch for flavin mononucleotide

| Sequence | apparent Kd [1] | apparent Kd [2] | apparent Kd [3] | apparent Kd [4] |
| --- | --- | --- | --- | --- |
| AACAUGGUACAGAAGGGCAAUUUAUUUAAUUAUUAUUUAGAACAGCAUUGCAGGAUAUGUUUAACAUGAGGAUCACCCAUGUAC | 70.4 nM | 13.8 nM | – | – |
| AACAUGGUCCAGAAGGGCUAUUUAUUUAAUUAUUAUUUAGAACAGCAUAGCAGGAUAUGGUUAACAUGAGGAUCACCCAUGUAC | 16 nM | 11.5 nM | – | – |
| AACAUGUGAGGAUAUUUAAGAAAAGAAAAGAAAGAAAAGAAAAAGAAGGCACAUGAGGAUCACCCAUGUAAGAA | – | – | 24.8 nM | 35.9 nM |
| AACCAACAUGAGGAUCACCCAUGUCAACCCAAGCGAGGAUAUCGGAGAAUAACAAUGGGACGAGAAGGCGCGACCU | 72.9 nM | 47.8 nM | – | – |
| AACCGACAUGAGGAUCACCCAUGUAAGGAUAUCCACGGACAACGCCAUAGUUGCCGGCGGAGAAGGUGCGUGGU | – | – | 26 nM | 46 nM |
| AACCUAUUACAGAAGGCCAGCUACAUGAGGAUCACCCAUGUCGAGUCAUGGAGGAUAUGUAGUAAUUUGCACGCGGGCGAGCAC | 59.7 nM | 7.05 nM | – | – |
| AACCUAUUACAGAAGGCCAGCUACAUGAGGAUCACCCAUGUCGAGUCAUGGAGGAUAUGUAGUAAUUUGCCCGCGGGCGAGUAC | 31.3 nM | 5.78 nM | – | – |
| AACCUGAUAGUGAGGAUAUCGGCGACGACAAGUCACGAGAAGGCACAUGAGGAUCACCCAUGUGAUAAAAUAAA | – | – | 20.4 nM | 42.1 nM |
| AACCUGCGUGGAGGAUAUGAGUGGUUGGACGCAUCAGAAGGCCAGCAGCCACAUGAGGAUCACCCAUGUACAGACACAUGUUUC | 245 nM | 95.1 nM | – | – |
| AACGCUAAAGGAUAUACAUGAGGAUCACCCAUGUUGAGGAAGGUUAGAUGAGGAGUAAGUAGAAGGUUAGACGA | – | – | 29.2 nM | 25.7 nM |
| AACUCACAUGAGGAUCACCCAUGUGAGGAUAUAUAAAUAUAUAUGUUAUUAUAUAUUUAUAGAAGGCGCGUGAU | – | – | 44.1 nM | 46.9 nM |
| AACUCACAUGAGGAUCACCCAUGUGAGGAUAUGGUUUCGCUGGCCGUAGCCAGUGGAACCAGAAGGCGCAUGAU | – | – | 20.1 nM | 20 nM |
| AACUCAGCAGGAUAUACAUACAAAUCCAUCAUGCCGUUUGAACAUGAGGAUCACCCAUGUAGAAGGGCUCACAC | – | – | 28.7 nM | 51.5 nM |
| AACUCGUCAGGAUAUGCGCACAGAUAAUACGCUUCGCAAUUGCAGAAGGGACAUGAGGAUCACCCAUGUAAAUA | – | – | 30.6 nM | 27 nM |
| AACUGACAUGAGGAUCACCCAUGUCAGGAUAUGACUUGAUAGAAAAUAAAAUAUCAUGUCAGAAGGGACAUGGA | – | – | 23.8 nM | 33.3 nM |
| AACUGUACAGGAUAUACAUGAGGAUCACCCAUGUGAGAAUUAAGUGGAGAACCACAAAGUAGAAGGGUACAGGA | – | – | 44.8 nM | 286 nM |
| AACUUCAGAGGAUAUACAUGAGUGAAAAAAGUCUGAUAACUACAUGAGGAUCACCCAUGUAGAAGGCUGUAGCA | – | – | 29.1 nM | 35.4 nM |
| AAGAAACAUGAGGAUCACCCAUGUAAAUAAAACACAGGAUAUCGAAUAUGGGAGAUUUAACGAGAAGGGUGAAGAA | 100 nM | 56.6 nM | – | – |
| AAGAAACAUGAGGAUCACCCAUGUCAGGAUAUGCAAAACUGACGAAAGUCAGAAGAAAGCAGAAGGGACUAGAA | – | – | 59.8 nM | 79.7 nM |

| Sequence | apparent Kd [1] | apparent Kd [2] | apparent Kd [3] | apparent Kd [4] |
| --- | --- | --- | --- | --- |
| AAGAAACAUGAGGAUCACCCAUGUCAGGAUAUGCAAGACUGACGAAAGUCAGUCAAAAGCAGAAGGGACUAGAA | – | – | 57.2 nM | 76.6 nM |
| AAGAAAUGGGAGUGAUCUGGUUCCGAGGAUAUAGGCAUCGGUACAUGAGGAUCACCCAUGUCCGACUAGAAGGCGGACGGGUCC | 34.1 nM | 8.76 nM | – | – |
| AAGAACAACCAGAAGGCAAGGCAAACAUGAGGAUCACCCAUGUAAUAUUUGAGGAUAUGGGUUCGACGUGGUCUAAAGUCAGGU | 120 nM | 14.1 nM | – | – |
| AAGAAGUCAGGAUAUGCUGCUCGUCACUUGCGUGAUGAGUAGCAGAAGGGACAUGAGGAUCACCCAUGUAAAGU | – | – | 51.6 nM | 79.7 nM |
| AAGAAGUGAGGAUAUCCUGCUCGUCACUUGCGUGAUGAGUAGGAGAAGGCACAUGAGGAUCACCCAUGUAAAGA | – | – | 37.4 nM | 41.6 nM |
| AAGAAGUGAGGAUAUCGUGCUCGUCACUUGCGUGAUGAGUACGAGAAGGCACAUGAGGAUCACCCAUGUAAAGA | – | – | 37.6 nM | 46.1 nM |
| AAGAAGUGAGGAUAUGCUGCUCGUCACUUGCGUGAUGAGUAGCAGAAGGCACAUGAGGAUCACCCAUGUGAAGA | – | – | 25.1 nM | 42.2 nM |
| AAGAUGCGGAUAGGAUAUGGAGAGAAAGAAAGACCAGAAGGAUUGGUCAUAUAACAUGAGGAUCACCCAUGUAUAUGUUGUGAA | – | – | 19.9 nM | 16.6 nM |
| AAGCAGGUAAAUAAACUCAAUUACAUGAGGAUCACCCAUGUAUAGGAUAUCGUCAGGAAUACUGACGAGAAGGAUACAUCCUGC | – | – | 17.7 nM | 63.9 nM |
| AAGCCACAUGAGGAUCACCCAUGUAUUUGACAGCGAGGAUAUGGGCCGCCAUGACGAGCACCAGAAGGCGCUGGUA | 20.9 nM | 16.3 nM | – | – |
| AAGCCCUGAGGAUAUCCCAACUCGCACAUGAGGAUCACCCAUGUUCUUCUCUGGGUUUCGGGAGAAGGCAGGCCUC | – | – | 96.5 nM | 43.8 nM |
| AAGCGAGGGACAGGAUAUGCAGCGAAACUCGCCGCAGAAGGGUCGACAUGAGGAUCACCCAUGUCCUUACGCUCCAAGUAGUGG | 232 nM | 299 nM | – | – |
| AAGCGCUGUCAAGGAUAUCCGAAAAGAGAAUAAGGAGAAGGUGACAUGAGGAUCACCCAUGUGCACUGGGUGGACGCGCGCUCC | – | – | 549 nM | 196 nM |
| AAGCUCUGUGAGAAGGCGCCCUUUGCGGUUGGGCGAGGAUAUCACAUGAGGAUCACCCAUGUCGGUGCAUCAGACAGCGUAUAA | – | – | 215 nM | 40.3 nM |
| AAGCUGCGCCAGAAGGGACCGACAUGAGGAUCACCCAUGUCCACAAGAGUCAGGAUAUGGCGUGGAGGCUCGUUUAUGUCCAAG | 13.1 nM | 5.44 nM | – | – |
| AAGCUGGUAGGAUAUACUAGGGCGAUUAAUACGCCGAUAGUACAUGAGGAUCACCCAUGUAGAAGGGCCAGAAA | – | – | 27.5 nM | 22.1 nM |
| AAGGACUGAAUAAUAAGUAGAAAUACAUGAGGAUCACCCAUGUAGGAUAUCGUCAGGAAUACUGACGAGAAGGACAUACAGUCC | – | – | 13.6 nM | 16.7 nM |
| AAGGUACGAGGAUAUACAUAGAUACAGACACAUGUUCAAGUACAUGAGGAUCACCCAUGUAGAAGGCGUAUAUA | – | – | 38.7 nM | 160 nM |
| AAGUAGAUCCGAGGAUAUACAAGGCGGAAAUGCUACAUGAGGAUCACCCAUGUAGAAGGCGGAUCUACAGGUACUAAAGUACCA | – | – | 6.71 nM | 19.3 nM |

| Sequence | apparent Kd [1] | apparent Kd [2] | apparent Kd [3] | apparent Kd [4] |
| --- | --- | --- | --- | --- |
| AAGUAGAUCCGAGGAUAUACAUAGCGGAAACGCAACAUGAGGAUCACCCAUGUAGAAGGCGGAUCUACAGGUACUAAAGUACCA | – | – | 7.77 nM | 13.5 nM |
| AAGUAGGAAGGAUAUACAUGGAUAUACAUUCAUGUGGACCUACAUGAGGAUCACCCAUGUAGAAGGUCCUAAUA | – | – | 18.1 nM | 12.1 nM |
| AAGUAUAAGGGCAUUAAACAUGAGGAUCACCCAUGUACAAUAGAGGAUAUGCAUUUUGGUUUAGAGUAGAAGGUUAGAGAAUAU | – | – | 28 nM | 33.4 nM |
| AAGUCGUGAGGAUAUACAUGGAUAUACAUUUAUGUAAAACUACAUGAGGAUCACCCAUGUAGAAGGCACGAAUA | – | – | 50.7 nM | 128 nM |
| AAGUCGUGAGGAUAUACAUGGAUAUACAUUUAUGUGGACCUACAUGAGGAUCACCCAUGUAGAAGGCACGAAUA | – | – | 85.2 nM | 69.4 nM |
| AAGUCUGGACGAGGAUAUCAGCUGUAACUGGCGUCGACAUGAGGAUCACCCAUGUUGCUAUAGGGUGAGAAGGCGUUUGGGCAA | 47.7 nM | 28.8 nM | – | – |
| AAGUUCUGAGGAUAUACAUAGAUUUACAUGAGGAUCACCCAUGUUCCUCUAUGUAUUAAUGUAGAAGGCAGAAGAA | – | – | 24.4 nM | 185 nM |
| AAGUUUUUACAAGGAUAUCAGUUGUUUAUAAAUUAAACAUGAGGAUCACCCAUGUAACAAAGGAGUGAGAAGGUGUGAUGGAAA | 545 nM | 283 nM | – | – |
| AAUAACAAGCAGAAGGGUGAAACGAUAUAGUGCACAGGAUAUGCAAUAAUUCUAAACAUGAGGAUCACCCAUGUCUAGCAUAAA | 28.2 nM | 9.84 nM | – | – |
| AAUAACAGAGGAUAUACUAUUUUAUGUGUUUAUUGUUUUAAACAUGAGGAUCACCCAUGUAGAAGGCUGAGUAA | – | – | 42.2 nM | 59.8 nM |
| AAUAACAGAGGAUAUACUGUUUUAUGUAUUUAUUAUUUUAAACAUGAGGAUCACCCAUGUAGAAGGCUGAUUAA | – | – | 30.2 nM | 27 nM |
| AAUAACAGAGGAUAUACUGUUUUAUGUAUUUAUUAUUUUGAACAUGAGGAUCACCCAUGUAGAAGGCUGAUUAA | – | – | 33.3 nM | 28.4 nM |
| AAUAAUAGCGAGGAUAUCGUAUCGGAAACGAUACGAGAAGGCGUAACAUGAGGAUCACCCAUGUUCCUCAAUAA | – | – | 38 nM | 313 nM |
| AAUAAUGAUAAGGAUAUCACUAGCCUCGGCUAGUGAGAAGGUAUCACAUGAGGAUCACCCAUGUGUUCCAAUAA | – | – | 16.1 nM | 40.3 nM |
| AAUAGUGACCAGAAGGCGUCGCGUCGAUAGCGACGAGGAUAUGGUGAGUGAGGAGCAAACUCCACAUGAGGAUCACCCAUGUCC | 594 nM | 89.9 nM | – | – |
| AAUAUGAGCUGGUCUAAACUCAAAACAUGAGGAUCACCCAUGUAGGAUAUCAGCACGAUAAGUGCUGAGAAGGACAUCCAGCUC | – | – | 16.7 nM | 20.5 nM |
| AAUAUGAGCUGGUUAUAAAACCUGACAUGAGGAUCACCCAUGUAGGAUAUCAGCACGAUAAGUGCUGAGAAGGACAUCCAGCUC | – | – | 13.4 nM | 14 nM |
| AAUAUGGGAGGAUAUGCAUAGAUAAAGAAACAUGUUCAACCACAUGAGGAUCACCCAUGUAGAAGGCCCAUAUA | – | – | 34.6 nM | 129 nM |
